High-throughput results (PubChem)
TRAIL sens C8: caspase-8 TRAIL sensitization | NB7+C8 cells + TRAIL, ATPlite viability luminescence | inhibition (viability loss, TRAIL sensitization), % at 10 µM | 360,000 tested, 1% active;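 active = compounds causing at least 50% loss of cell viability in the single-dose screen, relative to plate controls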
PPC-1+TRAIL kill: compounds killing PPC-1 cancer cells with TRAIL present (potentiator screen, no TRAIL-free arm); PPC-1 cells + TRAIL, ATPLite viability luminescence; cell killing (% activity), % at 4 µM or 5 µM; 220,000 tested, 0.41% active; AID 1443;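 active = cell killing above 50% in the first pass at 4 µM, then a duplicate retest at 5 µM averaging 50% or more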
FLuc act counter: affects firefly luciferase, flagging false hits in luciferase stimulation screens. AID 1027. 200,000 tested, under 10 active. activation factor at 10 µM. ATPlite luciferase biochemical, luminescence, 10 min; 0 = ATP-free wells, 1 = DMSO control. P08659;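 active = luciferase activation factor, scaled between plate controls, of at least 2 with compound at 10 µM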
Target sequence (P08659 whole entry, looked up): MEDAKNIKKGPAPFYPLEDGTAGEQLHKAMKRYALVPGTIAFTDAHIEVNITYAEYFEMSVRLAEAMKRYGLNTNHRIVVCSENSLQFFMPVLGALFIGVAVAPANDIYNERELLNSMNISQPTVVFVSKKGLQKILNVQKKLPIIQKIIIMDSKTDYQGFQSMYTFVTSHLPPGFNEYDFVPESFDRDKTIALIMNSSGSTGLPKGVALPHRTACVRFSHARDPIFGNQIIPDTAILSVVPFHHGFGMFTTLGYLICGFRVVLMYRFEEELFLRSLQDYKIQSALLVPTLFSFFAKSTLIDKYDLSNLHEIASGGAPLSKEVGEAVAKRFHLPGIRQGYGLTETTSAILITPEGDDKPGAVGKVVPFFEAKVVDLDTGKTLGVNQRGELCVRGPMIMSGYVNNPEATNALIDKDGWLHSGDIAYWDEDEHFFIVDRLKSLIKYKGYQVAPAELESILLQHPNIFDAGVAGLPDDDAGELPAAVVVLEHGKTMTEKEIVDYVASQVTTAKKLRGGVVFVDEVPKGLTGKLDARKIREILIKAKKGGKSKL
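Material: luciferase plus luciferin reagent, cell-free. Medium: PBS buffer for ATP. Also added: ATP substrate, dispensed from a 10.24 µM working solution in PBS. Doses: test compounds dosed from 2 mM stocks in 100% DMSO. Incubation: 10 min post-reagent at room temperature. Technique: light output (luminescence). Read-out basis: luminescence gain marking luciferase activators.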
FLuc inhib CS: counter-screen for luciferase assay inhibitors: firefly luciferase inhibition. AID 1006. 200,000 tested, 1.5% active. inhibition, % at 10 µM. ATPLite firefly luciferase biochemical luminescence, 10 min;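 active = inhibition above about 50% when tested at 10 µM, limit read from the data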
Platelet DG rel: modulates dense granule release in human platelets; human platelet-rich plasma, SFLLRN dense granule ATP release, luminescence; inhibition, %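 (compounds screened at 7.5 µM in platelet-rich plasma)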; 300,000 tested, 0.22% active;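 active = mean replicate score, as percent of positive control, at or above 50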
A number is an active result. A selection: hits, their analogues and other compounds. The true share with any hit is near 1.6%.

How did Nc1nn(-c2cccc(F)n2)cc1-c1ccc(Cl)cc1 do in these assays?
TRAIL sens C8: inactive; PPC-1+TRAIL kill: inactive; FLuc act counter: inactive; FLuc inhib CS: 57; Platelet DG rel: inactive

Results for OC(CN1CCN(Cc2ccccc2)CC1)c1ccc(F)cc1 (stereo not drawn) ?
TRAIL sens C8: inactive; PPC-1+TRAIL kill: 58; FLuc act counter: inactive; FLuc inhib CS: inactive; Platelet DG rel: inactive

How did O=C(Nc1ccc(OCC(=O)N2CCOCC2)cc1)c1ccccc1F do in these assays?
TRAIL sens C8: 61; Platelet DG rel: inactive

How did CS(=O)(=O)Nc1ccc(-c2cn3cccnc3n2)cc1 do in these assays?
TRAIL sens C8: inactive; Platelet DG rel: inactive

Results for O=C(CCl)N1c2ccccc2CCc2ccccc21 ?
TRAIL sens C8: 95.2; Platelet DG rel: inactive

Results for COC(=O)Nc1nnc(-c2ccccc2Cl)s1 ?
TRAIL sens C8: inactive; PPC-1+TRAIL kill: inactive; FLuc act counter: inactive; FLuc inhib CS: 55.0; Platelet DG rel: inactive

What do the screens show for `CC(C)(C)c1ccc(C(=O)NC(=S)Nc2nc3c(s2)CCCC3)cc1`?
TRAIL sens C8: inactive; PPC-1+TRAIL kill: inactive; FLuc act counter: inactive; FLuc inhib CS: inactive; Platelet DG rel: inactive

Results for CCOC(=O)C1C(c2cc(OC)c(OC)c(OC)c2)NC(=S)NC1(O)C(F)(F)F (stereo not drawn) ?
TRAIL sens C8: inactive; PPC-1+TRAIL kill: inactive; FLuc act counter: inactive; FLuc inhib CS: inactive; Platelet DG rel: inactive

How did CN(C)c1ccc(-c2ccnc3c2CC(C)(C(=O)NCCc2ccccc2)O3)cc1 (stereo not drawn) do in these assays?
TRAIL sens C8: inactive

Results for O=C(CSc1nnc(NC(=O)c2ccco2)s1)Nc1ccc2c(c1)OCCO2 ?
TRAIL sens C8: inactive; PPC-1+TRAIL kill: inactive; FLuc act counter: inactive; FLuc inhib CS: 55; Platelet DG rel: inactive

Results for Cc1ccc(-c2cc(C(=O)NC3=NCCS3)c3ccccc3n2)cc1C ?
TRAIL sens C8: inactive; PPC-1+TRAIL kill: inactive; FLuc act counter: inactive; FLuc inhib CS: 65; Platelet DG rel: inactive

Results for COC(=O)c1nc2n(n1)C(c1ccccc1OC)C1=C(CCCC1=O)N2 (stereo not drawn) ?
TRAIL sens C8: inactive; PPC-1+TRAIL kill: inactive; FLuc act counter: inactive; FLuc inhib CS: inactive; Platelet DG rel: inactive

What do the screens show for `Cc1cc(C(=O)Nc2ccc(Cl)cc2)c(C)n1Cc1cccs1`?
TRAIL sens C8: inactive; PPC-1+TRAIL kill: inactive; Platelet DG rel: inactive

Results for CC(=O)N(C)c1ccc(N=Nc2ccc3ncccc3c2)cc1 ?
TRAIL sens C8: 61.9

How did O=c1cc(-c2ccccc2)nc2nc(CCc3ccccc3)[nH]n12 do in these assays?
TRAIL sens C8: inactive; PPC-1+TRAIL kill: inactive; FLuc act counter: inactive; FLuc inhib CS: inactive; Platelet DG rel: inactive

How did O=S1(=O)CCN(Cc2csc(-c3cccs3)n2)CC1 do in these assays?
TRAIL sens C8: inactive; PPC-1+TRAIL kill: inactive; Platelet DG rel: 52

How did O=C1c2ccccc2C(=O)c2[nH]cnc21 do in these assays?
TRAIL sens C8: inactive; PPC-1+TRAIL kill: inactive; Platelet DG rel: inactive

What do the screens show for `Cc1cccc(N2CCN(C(=S)Nc3ccc4nc(N5CCN(C)CC5)cc(C)c4c3)CC2)c1C`?
TRAIL sens C8: 93; FLuc act counter: inactive; FLuc inhib CS: inactive; Platelet DG rel: inactive

Results for N#C/C(=N\Nc1ccccc1)C(=N)N1CCCCCC1 ?
TRAIL sens C8: inactive; PPC-1+TRAIL kill: inactive; Platelet DG rel: inactive

What do the screens show for `CC1(C(=O)NS(=O)(=O)c2ccccc2Cl)CCN1C(=O)COc1ccc(Cl)cc1` (stereo not drawn)?
TRAIL sens C8: inactive

What do the screens show for `CN(C)/N=C/c1ccc(N2CCOCC2)cc1`?
TRAIL sens C8: inactive; PPC-1+TRAIL kill: inactive; FLuc act counter: inactive; FLuc inhib CS: 63; Platelet DG rel: inactive

How did Oc1ccc(-c2nc3ccccc3s2)cc1 do in these assays?
TRAIL sens C8: 62.0; PPC-1+TRAIL kill: inactive; Platelet DG rel: inconclusive

What do the screens show for `CCCCn1nnnc1C(c1ccccc1)N1CCN(C(=O)c2ccco2)CC1` (stereo not drawn)?
TRAIL sens C8: inactive

Results for Cc1nn(-c2ccccc2)c(C)c1/C=N/NC(=O)c1cc(C23CC4CC(CC(C4)C2)C3)[nH]n1 ?
TRAIL sens C8: 64.0; PPC-1+TRAIL kill: inactive; FLuc act counter: inactive; FLuc inhib CS: inactive; Platelet DG rel: inactive
